Measurements reported in BindingDB's records for doi:10.1021/jm020545z (Amorepacific R&D Center, 2004).
pIC50: −log10 of the molar value.

Molecular target: T1, Prostaglandin G/H synthase 1 (Mus musculus, UniProt P22437)
T1 sequence (P22437 whole entry): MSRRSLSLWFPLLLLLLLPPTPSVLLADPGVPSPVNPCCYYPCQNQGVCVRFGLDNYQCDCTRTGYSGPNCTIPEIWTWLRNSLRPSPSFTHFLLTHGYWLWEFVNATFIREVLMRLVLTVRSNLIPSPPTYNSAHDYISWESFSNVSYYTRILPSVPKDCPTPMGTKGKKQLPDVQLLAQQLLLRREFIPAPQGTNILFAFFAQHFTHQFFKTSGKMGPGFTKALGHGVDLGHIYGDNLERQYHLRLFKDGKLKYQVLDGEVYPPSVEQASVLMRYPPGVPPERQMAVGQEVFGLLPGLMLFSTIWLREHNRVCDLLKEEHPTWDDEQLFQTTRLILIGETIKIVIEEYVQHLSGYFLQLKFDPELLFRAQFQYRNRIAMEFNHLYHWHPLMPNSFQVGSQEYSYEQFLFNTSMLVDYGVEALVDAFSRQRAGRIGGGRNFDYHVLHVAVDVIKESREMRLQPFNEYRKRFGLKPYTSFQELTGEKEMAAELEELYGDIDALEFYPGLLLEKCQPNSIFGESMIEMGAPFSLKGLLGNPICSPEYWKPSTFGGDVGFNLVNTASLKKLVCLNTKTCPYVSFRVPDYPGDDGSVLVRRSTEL
Assay: In vitro inhibitory activity against prostaglandin G/H synthase 1 using mouse peritoneal macrophage method
Summary of the method: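 Freshly harvested mouse peritoneal macrophages were the enzyme source. Cells were preincubated 10 min at 37 °C with inhibitor in DMSO, then stimulated with calcium ionophore A23187 for 10 min. The reaction was stopped with indomethacin in 0.1% BSA buffer and centrifuged, and supernatant TXB₂ was measured by ELISA.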

pIC50: < 4.52
SMILES: CC1(C)OC(c2ccc(S(N)(=O)=O)cc2)=C(c2ccco2)C1=O
